How the values were obtained:
Homo sapiens [1] = organism: Homo sapiens; test: Inhibition of human P-gp expressed in mouse T-cell lymphoma assessed as ratio of rhodamine 123 uptake in P-gp expressing cells to rhodamine 123 uptake in non P-gp expressing cells at 10 uM by flow cytometric analysis relative to control; assay type: cell-based
How it was run: (§1)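 Rhodamine 123 uptake is read by flow cytometry in the parental mouse T-lymphoma line and in the colchicine-selected subline expressing human P-gp, with or without inhibitor. Fluorescence in each line is first normalized to the untreated control of that line. The FAR value is then calculated as subline fluorescence divided by parental-line fluorescence.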

Homo sapiens [2] = organism: Homo sapiens; test: Inhibition of human P-gp expressed in mouse T-cell lymphoma assessed as ratio of rhodamine 123 uptake in P-gp expressing cells to rhodamine 123 uptake in non P-gp expressing cells at 1 uM by flow cytometric analysis relative to control; assay type: cell-based; how it was run: as §1
Homo sapiens [3] = organism: Homo sapiens; test: Activity at human P-gp expressed in mouse T-cell lymphoma assessed as fluorescence ratio at 50 uM by flow cytometric analysis
How it was run: (§2)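 Cells are the parental mouse T-lymphoma line and its subline transfected retrovirally with human P-gp, which is maintained under colchicine selection. The fluorescent test compound is added at 50 or 100 µM. Intrinsic compound fluorescence taken up by the cells is read by flow cytometry. The ratio relates the uptake in the P-gp-expressing subline to that in the parental line. Values are means of three determinations.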

[4] = Cellular uptake in mouse T-cell lymphoma assessed as fluorescence ratio at 100 uM by flow cytometric analysis; assay type: ADME; details: in vitro; how it was run: as §2
[5] = Cellular uptake in mouse T-cell lymphoma assessed as fluorescence ratio at 50 uM by flow cytometric analysis; assay type: ADME; details: in vitro; how it was run: as §2
[6] = Cytotoxicity against mouse T-cell lymphoma expressing human P-gp assessed as reduction of cell viability after 48 hrs by MTT assay; assay type: ADME
How it was run: (§3)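 MTT viability assay, with formazan formation by mitochondrial dehydrogenases as the read-out. Cells are the parental mouse T-lymphoma line or its retrovirally transfected subline expressing human P-gp, which is kept under colchicine. Cells are incubated with varying concentrations of compound for 24 or 48 h. IC50 is derived from the reduction in viability.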

[7] = Cytotoxicity against mouse T-cell lymphoma assessed as reduction of cell viability after 48 hrs by MTT assay; how it was run: as §3
Homo sapiens [8] = organism: Homo sapiens; test: Activity at human P-gp expressed in mouse T-cell lymphoma assessed as fluorescence ratio at 100 uM by flow cytometric analysis; how it was run: as §2
[9] = Cytotoxicity against mouse T-cell lymphoma assessed as reduction of cell viability after 24 hrs by MTT assay; how it was run: as §3
[10] = Cytotoxicity against mouse T-cell lymphoma expressing human P-gp assessed as reduction of cell viability after 24 hrs by MTT assay; assay type: ADME; how it was run: as §3

SMILES | Ratio (Homo sapiens [1]) | Ratio (Homo sapiens [2]) | Ratio (Homo sapiens [3]) | Ratio [4] | Ratio [5] | IC50 [6] | IC50 [7] | Ratio (Homo sapiens [8]) | IC50 [9] | IC50 [10]
CCOC(=O)C1=CN(Cc2cccc(OC)c2)c2ccccc2C1c1ccc(OC)cc1 (stereo unspecified) | 9.95 | 2.23 | – | – | – | – | – | – | – | –
CCOC(=O)C1=CN(Cc2ccccc2)c2ccccc2C1c1ccc(OC)cc1 (stereo unspecified) | 5.52 | 1.27 | – | – | – | – | – | – | – | –
CCOC(=O)C1=CN(Cc2ccccc2)c2ccccc2C1c1cccc(OC)c1 (stereo unspecified) | 7.43 | 1.55 | 1.03 | 0.99 | 1.03 | > 160 µM | > 160 µM | 0.99 | > 160 µM | > 160 µM
CCOC(=O)C1=CN(Cc2cccc(OC)c2)c2ccccc2C1c1cccc(OC)c1 (stereo unspecified) | 9.68 | 2.26 | – | – | – | – | – | – | – | –
COc1ccc(CCN(C)CCCC(C#N)(c2ccc(OC)c(OC)c2)C(C)C)cc1OC (stereo unspecified) | 4.98 | 1.46 | – | – | – | – | – | – | – | –
CCOC(=O)C1=CN(Cc2ccccc2)c2ccccc2C1c1ccc(OC)c(OC)c1 (stereo unspecified) | 12.8 | 3.42 | 1.06 | 1.07 | 1.06 | > 160 µM | > 160 µM | 1.07 | > 160 µM | > 160 µM
CCOC(=O)C1=CN(Cc2ccc(OC)cc2)c2ccccc2C1c1cccc(OC)c1 (stereo unspecified) | 10.3 | 2.03 | – | – | – | – | – | – | – | –
CCOC(=O)C1=CN(Cc2ccc(OC)cc2)c2ccccc2C1c1ccc(OC)cc1 (stereo unspecified) | 12.4 | 2.55 | – | – | – | – | – | – | – | –
CCOC(=O)C1=CN(Cc2ccccc2)c2ccccc2C1c1cc(OC)cc(OC)c1 (stereo unspecified) | 10.5 | 2.96 | – | – | – | – | – | – | – | –
CCOC(=O)C1=CN(Cc2ccccc2)c2ccccc2C1c1ccccc1 (stereo unspecified) | 2.86 | 0.79 | – | – | – | – | – | – | – | –

Source: ChEMBL document CHEMBL3596125, “Discovery of substituted 1,4-dihydroquinolines as novel promising class of P-glycoprotein inhibitors: First structure-activity relationships and bioanalytical studies” (Bioorg Med Chem Lett, 2015)
